Screens from PubChem.
A selection: hits, their analogues and other compounds. The true share with any hit is near 1.9%.
TDP2 inh: TDP2 (human) inhibition, absorbance primary screen. O95551. recombinant TDP2, T5PNP hydrolysis, p-nitrophenol absorbance 415 nm. inhibition, % at 12.8 µM. 370,000 tested, 0.34% active;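 active = inhibition above the mean of all tested compounds plus 3 SD, set per campaign, cut at about 25% in these data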;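 also: 0% = DMSO with enzyme and 100% = buffer with substrate but no TDP2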
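Test system: Human TDP2 enzyme | Reagent: 5 mM T5PNP | Compound dosing: 12.8 µM single point, 1% DMSO | Incubation: Enzyme reaction with compound for 2 h at 37 °C | Technique: p-Nitrophenol epi absorbance | Read-out: % inhibition relative to enzyme-containing and enzyme-free wells | Benchmarks: High control without enzyme, low control DMSO plus TDP2 | Replicates: Singlicate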
MBD2 DNA inh: blocks human MBD2 binding to methylated DNA | TR-FRET, MBD2 binding to methylated oligonucleotide | inhibition, % at 4.4 µM | 370,000 tested, 0.31% active | AID 686964; in the data active = inhibition above about 13%
LEDGF integ inh: blocks HIV-1 LEDGF/p75-dependent DNA integration | TR-FRET IN-LEDGF/p75 DNA integration, Eu/Cy5 | AID 743269 | inhibition, % at 3.7 µM | 370,000 tested, 0.64% active;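 active = inhibition above the screen-wide mean plus 3 SD, cut at about 13% in these data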;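 also: signal is the Cy5 over europium emission ratio at 671 and 618 nm; 0% = plate median of compound wells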
UHRF1 MBD2 ctr: human UHRF1 methylated DNA binding inhibitors; inhibition, % at 4.4 µM; UHRF1 binding to methylated oligo, TR-FRET; Q96T88; 370,000 tested, 0.75% active; AID 687016; in the data active = inhibition above about 21%;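 also: UHRF1 SRA domain binding a hemimethylated CpG hairpin DNA probe; 0% = median of test compound wells and 100% = reference inhibitor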
Rin1-Abl PPI inh: human Rin1-Abl interaction inhibition | 360,000 tested, 0.4% active | TR-FRET Rin1/Abl binding, biochemical | inhibition, % at 7.35 µM | P00519+Q13671; in the data active = inhibition above about 5%, passing the limit was not always enough
Target sequence (P00519 whole entry, looked up): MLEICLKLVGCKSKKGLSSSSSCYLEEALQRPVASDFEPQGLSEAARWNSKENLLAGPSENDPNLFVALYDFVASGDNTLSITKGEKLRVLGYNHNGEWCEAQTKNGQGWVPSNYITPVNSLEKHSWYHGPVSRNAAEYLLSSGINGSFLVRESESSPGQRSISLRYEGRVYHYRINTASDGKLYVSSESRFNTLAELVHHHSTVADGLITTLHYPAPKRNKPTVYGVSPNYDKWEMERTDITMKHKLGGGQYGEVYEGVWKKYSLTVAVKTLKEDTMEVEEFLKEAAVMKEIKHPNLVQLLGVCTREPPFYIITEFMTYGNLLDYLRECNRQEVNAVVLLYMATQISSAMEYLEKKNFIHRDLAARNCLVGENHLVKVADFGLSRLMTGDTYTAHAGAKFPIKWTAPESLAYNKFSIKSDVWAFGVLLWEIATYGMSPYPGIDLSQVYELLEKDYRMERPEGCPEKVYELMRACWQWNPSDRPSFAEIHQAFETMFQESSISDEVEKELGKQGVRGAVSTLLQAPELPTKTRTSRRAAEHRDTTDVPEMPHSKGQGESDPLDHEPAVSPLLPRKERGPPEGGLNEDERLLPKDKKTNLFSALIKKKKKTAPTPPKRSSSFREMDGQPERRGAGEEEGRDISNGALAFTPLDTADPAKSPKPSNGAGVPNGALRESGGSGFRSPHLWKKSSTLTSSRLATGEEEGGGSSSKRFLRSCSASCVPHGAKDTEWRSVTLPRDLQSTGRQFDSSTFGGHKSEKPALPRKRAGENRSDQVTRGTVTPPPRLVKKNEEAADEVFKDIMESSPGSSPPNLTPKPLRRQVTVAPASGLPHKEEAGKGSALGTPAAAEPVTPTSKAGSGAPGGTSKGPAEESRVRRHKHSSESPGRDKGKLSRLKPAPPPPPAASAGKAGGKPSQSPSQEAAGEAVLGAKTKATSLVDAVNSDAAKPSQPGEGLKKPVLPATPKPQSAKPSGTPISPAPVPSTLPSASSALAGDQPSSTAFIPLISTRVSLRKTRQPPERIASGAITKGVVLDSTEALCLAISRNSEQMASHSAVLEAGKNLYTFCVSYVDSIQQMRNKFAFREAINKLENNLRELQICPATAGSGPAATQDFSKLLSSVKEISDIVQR
Target sequence (Q13671 whole entry, looked up): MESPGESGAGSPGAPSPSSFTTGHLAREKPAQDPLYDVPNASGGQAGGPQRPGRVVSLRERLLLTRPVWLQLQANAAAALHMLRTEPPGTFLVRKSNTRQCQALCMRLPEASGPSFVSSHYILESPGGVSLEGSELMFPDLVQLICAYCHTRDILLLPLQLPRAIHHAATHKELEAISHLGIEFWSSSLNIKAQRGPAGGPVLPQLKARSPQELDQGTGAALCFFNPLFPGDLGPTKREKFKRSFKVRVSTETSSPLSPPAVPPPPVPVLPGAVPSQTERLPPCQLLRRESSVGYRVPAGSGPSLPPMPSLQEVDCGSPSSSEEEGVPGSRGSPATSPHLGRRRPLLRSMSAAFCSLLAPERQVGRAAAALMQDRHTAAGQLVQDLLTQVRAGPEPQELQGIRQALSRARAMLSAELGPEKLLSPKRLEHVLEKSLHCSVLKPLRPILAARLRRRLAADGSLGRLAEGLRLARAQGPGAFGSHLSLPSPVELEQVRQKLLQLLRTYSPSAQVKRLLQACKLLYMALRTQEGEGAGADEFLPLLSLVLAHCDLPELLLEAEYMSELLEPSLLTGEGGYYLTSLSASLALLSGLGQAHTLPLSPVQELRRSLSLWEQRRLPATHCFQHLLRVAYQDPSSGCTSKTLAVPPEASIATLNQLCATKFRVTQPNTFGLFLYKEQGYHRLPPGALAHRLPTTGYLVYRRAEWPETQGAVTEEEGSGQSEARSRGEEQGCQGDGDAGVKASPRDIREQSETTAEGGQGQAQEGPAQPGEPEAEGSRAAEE
TDP2 confirm: human TDP2 inhibition, confirmation; shares compounds with TDP2 inh; recombinant human TDP2, absorbance read-out; inhibition, % at 12.8 µM; 1,100 tested, 22% active; AID 743263; in the data active = inhibition above about 25%;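 also: 0% = vehicle with enzyme and 100% = no enzyme buffer only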
* hit, by the source's call; x = no result given.

SMILES | TDP2 inh | MBD2 DNA inh | LEDGF integ inh | UHRF1 MBD2 ctr | Rin1-Abl PPI inh | TDP2 confirm
CC(C)(C)n1ncc2c(=O)n(Cc3cccc(Cn4cnc5c(cnn5C(C)(C)C)c4=O)c3F)cnc21 | -3.9 | -0.8 | 3.3 | -1.6 | -1.1 | x
Cc1cc(N2CCOCC2)ccc1/C=C1/SC(=O)NC1=O | 4.5 | -0.6 | -3.5 | 16.5 | 2.9 | x
OC[C@H]1O[C@@H](n2cnc3c(Nc4ccccc4)ncnc32)[C@H](O)[C@@H]1O | 9.7 | 2.1 | -3.5 | -0.8 | -0.9 | x
Cc1ccc(/C=C/C(=O)Nc2nccs2)o1 | 25.7* | -2.3 | 1.3 | -3.9 | 1.3 | 1.2
CCOC(=O)c1c(S(=O)(=O)NCC(=O)Nc2ccccc2F)c(C)n(C)c1C | 24.7* | 0.5 | -3.5 | -1.0 | 0.3 | 7.4
O=C(O)COc1ccccc1/C=C1\C(=O)Nc2ccc(Br)cc21 | 28.6* | -6.3 | -2.2 | -0.4 | 0.6 | 14.1
O=C(CNCCN1CCOCC1)Nc1ccccc1Sc1ccccc1 | 27.8* | -4.2 | 5.2 | 2.0 | -4.9 | 13.8
CN(C)c1ccc(-c2nnc(-c3cccs3)o2)cc1 | 1.3 | 3.1 | -0.7 | -1.1 | -0.7 | x
CC1(c2nnc(-c3ccc(Cl)cc3)o2)CC(c2ccncc2)=NO1 (configuration not stated) | 6.7 | 0.8 | -1.2 | -1.9 | 4.0 | x
COc1ccc(N2CCN(CC(=O)N3c4ccccc4CC3C)CC2)cc1 (configuration not stated) | 25.7* | 0.5 | 0.2 | -1.0 | 1.1 | 10.5
CCOC(=O)c1cc2c(ccn2C)n1Cc1ccccc1C | 26.0* | 3.2 | 4.2 | 1.1 | 0.5 | -14.8
COc1ccc(/C=N/NC(=O)c2nnn(-c3nonc3N)c2CN(C)c2ccccc2)cc1 | 26.9* | 3.0 | 1.2 | 0.3 | -2.1 | 6.8
CCCCCn1nnnc1C1(C)CSCC(=O)N1Cc1ccco1 (configuration not stated) | -5.0 | -5.4 | -0.4 | 4.0 | x | x
O=C(/C=C/c1cccc(O)c1)c1ccc(N2CCOCC2)cc1 | -4.0 | -2.4 | 2.5 | -3.0 | -1.9 | x
Cc1ccc(NC2=CC(=O)C(=O)c3ccccc32)c(C)c1 | 12.7 | -13.3 | 3.7 | -1.4 | -2.4 | x
Cc1nc2cc(NC(=O)N(C)c3ccc4ccccc4c3)ccc2o1 | 43.9* | -10.7 | 11.2 | -4.6 | -2.0 | -4.5
O=C(Nc1ccc(-c2n[nH]c(=S)o2)cc1)c1ccccc1 | 10.5 | 0.9 | -0.8 | -3.7 | 1.6 | x
O=S(=O)(Nc1c(O)ccc2ccccc12)c1ccc(F)cc1 | 24.9* | -1.1 | -1.1 | 3.2 | 1.6 | -2.7
Cc1sc(NC(=O)C2=COCCO2)nc1-c1ccc(F)cc1 | -2.4 | 4.4 | -6.7 | 4.9 | -1.3 | x
COc1ccc(OC)c(CCNC(=O)CN2C(=O)CCSc3ccccc32)c1 | 26.3* | 4.2 | -0.9 | 1.8 | -1.3 | 1.9
Cc1ccc(S(=O)(=O)N/N=C/c2ccccc2F)cc1[N+](=O)[O-] | 29.0* | -1.4 | -5.9 | -0.4 | -3.8 | 8.3
COc1ccc(CCNC(=O)c2ccccc2)cc1 | 69.7* | 1.6 | -3.9 | -1.1 | 0.4 | 2.1
COc1ccccc1NC(=O)c1cc([N+](=O)[O-])ccc1N1CCOCC1 | 18.4 | -0.2 | -1.3 | -0.9 | -2.7 | x
Cc1cc(Cl)c(OCCCCN2CCOCC2)c(Br)c1 | 9.7 | 1.7 | -0.3 | 0.6 | 0.4 | x
COC(=O)[C@]12C[C@H](CC(=O)NCc3ccc(C)o3)C(=O)N(Cc3cccc4ccccc34)C1=C[C@H](C(C)(C)C)O[C@@H]2C | -5.6 | -1.9 | 2.1 | -0.9 | x | x
SMILES | TDP2 inh | MBD2 DNA inh | LEDGF integ inh | UHRF1 MBD2 ctr | Rin1-Abl PPI inh | TDP2 confirm
CCOC(=O)NC(=O)CSc1ccc(S(=O)(=O)N2CCCCC2)cn1 | 0.5 | 3.3 | 2.4 | 1.1 | 0.1 | x
CCCN1CCN(CCCNC(=O)Cn2nc(C)n3c(cc4cc(OC)ccc43)c2=O)CC1 | 26.8* | 0.7 | -0.2 | -7.7 | -2.5 | -5.1
O=C(NC1CCCC1)C(c1ccncc1)N(C(=O)c1csnn1)c1ccccc1 (configuration not stated) | -4.9 | 7.0 | 4.5 | 3.5 | 2.3 | x
CCCCC(Sc1nc(N)c(NC(=O)c2ccco2)c(=O)[nH]1)C(=O)O (configuration not stated) | 26.1* | -3.0 | 1.6 | 0.1 | 1.2 | 2.0
O=C(NCc1ccc(Cl)cc1)OCCN1C(=O)CCC12CCC(c1ccccc1)CC2 (configuration not stated) | -1.9 | -1.4 | -2.7 | -0.4 | x | x
COc1ccc(CC2=CC(=O)c3ccccc3C2=O)cc1 | 53.0* | -4.7 | 1.5 | -4.6 | 6.8* | 17.5
CC(=O)c1ccc(NC(=O)CNC2CCCCC2)cc1 | 26.3* | 8.0 | -3.7 | 2.7 | -3.1 | 2.1
O=C(NCc1ccc(F)cc1)C1CC(=O)N(Cc2ccco2)C1 (configuration not stated) | 25.2* | -8.0 | 1.6 | -2.6 | -0.2 | -5.7
CCc1ccc(CN2CCC(Oc3ccc(C(=O)N4CCCC4)cc3)CC2)cc1 | -7.2 | 5.3 | -4.4 | 3.7 | 0.0 | x
O=C(NNS(=O)(=O)c1ccccc1)c1ccncc1 | -6.1 | -0.4 | 2.3 | -2.5 | 5.8 | x
COc1cc(CN2CCN(Cc3cccc(OC)c3OC)CC2)cc(OC)c1 | 25.8* | -5.2 | -3.0 | 0.9 | 3.1 | 6.4
CCN1CCN(CC(=O)Nc2cc3c(cc2C(C)=O)OCO3)CC1 | 26.1* | 0.6 | 2.6 | 3.4 | 3.1 | 11.8
CCCCn1c(N)c(N(CCOC)C(=O)c2c(CC)noc2C)c(=O)[nH]c1=O | 2.7 | -0.9 | 4.5 | 2.0 | 3.2 | x
O=C(N=Nc1c(O)[nH]c2ccc([N+](=O)[O-])cc12)c1ccccc1[N+](=O)[O-] | 34.7* | 2.5 | -1.5 | -3.9 | -6.1 | 22.9
Cc1nnc(N2C(=O)C(=O)/C(=C(/O)c3ccc4c(c3)CC(C)O4)C2c2ccccc2F)s1 (configuration not stated) | 36.5* | 1.9 | -2.7 | 2.0 | 0.3 | -5.2
COc1cc(OC)c(NC(=O)CCNS(=O)(=O)c2ccc3c(c2)CC(C)N3C(C)=O)cc1Cl (configuration not stated) | 31.3* | 3.2 | 1.3 | -3.1 | -2.4 | 4.0
CCCN1CCN(C(=O)c2ccc(F)c(S(=O)(=O)N3CCOCC3)c2)CC1 | 38.8* | 7.8 | 1.4 | 0.1 | 5.9 | 3.3
COc1ccc(C#Cc2c(-c3ccsc3)oc3ccc(-c4cc(OC)c(OC)c(OC)c4)cc23)cc1 | 6.6 | 3.6 | 1.9 | 0.1 | -2.1 | x
CC1=NN(Cc2ccccc2)C(=O)C1 | 57.8* | -8.0 | 7.1 | 1.1 | -2.6 | 5.9
COC(=O)c1ccc2nc(-c3cccc(Br)c3)c(Cc3cccc(F)c3)n2c1 | 10.7 | -0.8 | -2.4 | 4.1 | x | x
Cc1ccc(N2CC(C(=O)OCC(=O)Nc3ccc(Cl)cc3)CC2=O)cc1 (configuration not stated) | 4.8 | -3.5 | -0.4 | 0.8 | 4.4 | x
COc1cc(/C=N/NC(=O)Cc2nnc(NC(=O)c3ccccc3)s2)ccc1O | 28.9* | 2.1 | 2.8 | -1.5 | -1.3 | 3.1
O=C(CNc1cccc2ccccc12)N/N=C/C(Br)=C/c1ccccc1 | 37.6* | -3.8 | 12.3 | 0.2 | 1.7 | -1.0
